# Laboratory results published in ChEMBL document CHEMBL4130635, “2,4-Diaminoquinazolines as Dual Toll-like Receptor (TLR) 7/8 Modulators for the Treatment of Hepatitis B Virus” (J Med Chem, 2018).
# Active and inactive are the calls of the source. The calls are words filed in the database; no cut-off is given here.
# Tests used:
# [1] = system: Toll-like receptor 7/8 (Homo sapiens); assay: Agonist activity at TLR7/8 in human PBMCs assessed as decrease in HBsAg levels in human hepatocytes infected with HBV genotype C for 12 days followed by exposure to conditioned supernatant from up to 5 uM compound treated PBMCs measured after 42 days
# Liver [2] = assay: Proinflammatory activity in C57BL/6J mouse liver assessed as TNFalpha levels at 3 mg/kg, po by multiplex assay (reference value: 15 pg/g); assay type: functional
# Cynomolgus monkey [3] = assay: Anti-inflammatory activity in cynomolgus monkey plasma assessed as IL-10 levels at 30 mg/kg, po after 24 hrs by Luminex assay (reference value: 195 pg/ml); assay type: functional, Macaca fascicularis
# Liver [4] = assay: Proinflammatory activity in C57BL/6J mouse liver assessed as CXCL-1 levels at 0.3 mg/kg, po by multiplex assay (reference value: 25 pg/g); assay type: functional
# [5] = Metabolic stability in mouse liver microsomes assessed as compound metabolized at 1 uM after 15 mins; assay type: ADME, microsome; conditions: read-out: Drug metabolism
# Procedure, shortened: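 Mouse (M) or human (H) liver microsomes incubated with compound at 1 μM; percent metabolized after 15 min.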
# Cynomolgus monkey [6] = assay: Effect on cytokine profile in cynomolgus monkey plasma assessed as IP10 levels at 30 mg/kg, po after 24 hrs by Luminex assay (reference value: 18.5 pg/ml); assay type: functional, Macaca fascicularis
# Procedure, shortened: (§1)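 Healthy cynomolgus monkeys given single oral doses of 1, 3, 9 and 30 mg/kg, with a 2-week wash-out planned between doses. Systemic cytokine levels in plasma were sampled at 0.5, 1, 2, 4, 9 and 24 h postdose.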
# Liver [7] = assay: Effect on cytokine profile in C57BL/6J mouse liver assessed as IFNgamma levels at 1 mg/kg, po by multiplex assay; assay type: functional, organism-based
# Procedure, shortened: (§2)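 Single oral gavage in 20% HP-β-CD to healthy C57BL/6 mice, groups of 15 at 0.3, 1, 3, 10 or 30 mg/kg. Three mice per group sacrificed at 0.5, 1, 2, 4 or 7 h. Plasma and liver cytokines by multiplex, maximum level reported, rounded to nearest multiple of 5.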
# Cynomolgus monkey [8] = assay: Induction of ISG response in cynomolgus monkey plasma assessed as upregulation of Mx1 mRNA expression at 3 mg/kg, po after 24 hrs by Fluidigm RT-qPCR analysis (reference value: 1); assay type: functional, Macaca fascicularis
# Procedure, shortened: (§3)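 Cynomolgus monkeys, single oral doses of 1, 3, 9 and 30 mg/kg with a planned 2-week wash-out between doses. Systemic ISG (ISG15, Mx1, OAS1) mRNA was measured by Fluidigm RT-qPCR at 1, 2, 4, 8 and 24 h postdose.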
# [9] = Absolute bioavailability in cynomolgus monkey at 1 to 30 mg/kg; assay type: ADME, organism-based, Macaca fascicularis; conditions: in vivo
# Cynomolgus monkey [10] = assay: Induction of ISG response in cynomolgus monkey plasma assessed as upregulation of Oas1b mRNA expression at 1 mg/kg, po after 24 hrs by Fluidigm RT-qPCR analysis (reference value: 1); assay type: functional, Macaca fascicularis
# Procedure, shortened: as §3
# Cynomolgus monkey [11] = assay: Induction of ISG response in cynomolgus monkey plasma assessed as upregulation of Mx1 mRNA expression at 9 mg/kg, po after 24 hrs by Fluidigm RT-qPCR analysis (reference value: 1); assay type: functional, Macaca fascicularis
# Procedure, shortened: as §3
# Cynomolgus monkey [12] = assay: Proinflammatory activity in cynomolgus monkey plasma assessed as IL-6 levels at 9 mg/kg, po after 24 hrs by Luminex assay (reference value: 80 pg/ml); assay type: functional, Macaca fascicularis
# [13] = Stability in mouse hepatocytes assessed compound turnover at 1 uM after 60 mins; assay type: ADME, cell-based, Hepatocyte; conditions: read-out: Drug metabolism
# Cynomolgus monkey [14] = assay: Anti-inflammatory activity in cynomolgus monkey plasma assessed as IL-10 levels at 3 mg/kg, po after 24 hrs by Luminex assay (reference value: 195 pg/ml); assay type: functional, Macaca fascicularis
# Plasma [15] = assay: Upregulation of IP-10 mRNA expression levels in C57BL/6J mouse plasma at 10 mg/kg, po by RT-qPCR analysis (reference value: 1); assay type: functional
# [16] = Cmax in cynomolgus monkey plasma at 3 mg/kg, po by LC-MS analysis; assay type: ADME, organism-based, Macaca fascicularis; parameters: dose 3 mg/kg, route oral
# Procedure, shortened: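 Healthy cynomolgus monkeys received oral doses of 1, 3, 9 and 30 mg/kg, with a 2-week wash-out between doses. Systemic compound concentrations by LC−MS at 0.25, 0.5, 1, 2, 4, 8 and 24 h postdose.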
# Liver [17] = assay: Proinflammatory activity in C57BL/6J mouse liver assessed as IL-6 levels at 30 mg/kg, po by multiplex assay (reference value: 10 pg/g); assay type: functional
# [18] = system: Toll-like receptor 7/8 (Homo sapiens); assay: Agonist activity at TLR7/8 in human PBMCs assessed as decrease in HBeAg levels in human hepatocytes infected with HBV genotype C for 12 days followed by exposure to conditioned supernatant from up to 5 uM compound treated PBMCs measured after 42 days
# Plasma [19] = assay: Effect on cytokine profile in C57BL/6J mouse plasma assessed as IL-12p70 levels at 1 mg/kg, po by multiplex assay (reference value: 560 pg/ml); assay type: functional
# Procedure, shortened: as §2
# [20] = Permeability of the compound in porcine LLC-PK1 cells expressing MDR1 at 1 uM by LC-MS/MS analysis; assay type: ADME, cell-based, Sus scrofa; conditions: pig, llc-pk1, 1 µM
# Liver [21] = assay: Proinflammatory activity in C57BL/6J mouse liver assessed as TNFalpha levels at 1 mg/kg, po by multiplex assay (reference value: 15 pg/g); assay type: functional, organism-based
# [22] = Stability in cynomolgus monkey hepatocytes assessed compound turnover at 1 uM after 60 mins; assay type: ADME, cell-based, Macaca fascicularis, Hepatocyte; conditions: read-out: Drug metabolism
# Cynomolgus monkey [23] = assay: Anti-inflammatory activity in cynomolgus monkey plasma assessed as IL-10 levels at 1 mg/kg, po after 24 hrs by Luminex assay (reference value: 195 pg/ml); assay type: functional, Macaca fascicularis
# Cynomolgus monkey [24] = assay: Effect on cytokine profile in cynomolgus monkey plasma assessed as IP10 levels at 3 mg/kg, po after 24 hrs by Luminex assay (reference value: 18.5 pg/ml); assay type: functional, Macaca fascicularis
# Procedure, shortened: as §1
# [25] = Cmax in C57BL/6J mouse plasma at 3 mg/kg, po by LC-MS analysis; assay type: ADME, organism-based; parameters: dose 3 mg/kg, route oral
# Procedure, shortened: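 Healthy C57BL/6 mice, groups of 15, given a single oral dose (0.3, 1, 3, 10 or 30 mg/kg) in 20% HP-β-CD. Blood drawn at 0.5 h. Three mice per group sacrificed at 0.5, 1, 2, 4 or 7 h, and compound in plasma and liver measured by LC−MS. Values rounded to whole numbers.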
# Plasma [26] = assay: Proinflammatory activity in C57BL/6J mouse plasma assessed as IL-6 levels at 1 mg/kg, po by multiplex assay (reference value: 505 pg/ml); assay type: functional
# [27] = target: TLR7 and TLR8 (Homo sapiens) (UniProt Q9NYK1+Q9NR97); assay: Agonist activity at TLR7/8 in human PBMCs co-cultured with primary human hepatocytes infected with HBV genotype C for 12 days assessed as increase in IFNalpha2 levels up to 5 uM measured after 42 days
# D(1A) dopamine receptor = D(1A) dopamine receptor (Homo sapiens, UniProt P21728); assay: Inhibition of dopamine D1 receptor (unknown origin)
# D(1A) dopamine receptor, sequence (P21728 whole entry): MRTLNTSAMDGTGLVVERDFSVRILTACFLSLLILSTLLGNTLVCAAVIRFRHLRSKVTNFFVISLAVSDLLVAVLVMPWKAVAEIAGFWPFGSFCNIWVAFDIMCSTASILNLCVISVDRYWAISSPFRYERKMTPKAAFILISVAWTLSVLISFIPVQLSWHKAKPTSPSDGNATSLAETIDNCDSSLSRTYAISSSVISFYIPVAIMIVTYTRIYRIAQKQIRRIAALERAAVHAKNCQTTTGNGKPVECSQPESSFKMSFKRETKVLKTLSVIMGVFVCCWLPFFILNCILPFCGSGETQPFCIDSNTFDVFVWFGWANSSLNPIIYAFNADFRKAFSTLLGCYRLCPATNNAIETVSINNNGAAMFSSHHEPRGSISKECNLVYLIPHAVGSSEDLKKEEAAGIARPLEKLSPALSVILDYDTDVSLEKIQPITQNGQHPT
# Liver [28] = assay: Induction of IFNalpha levels in C57BL/6J mouse liver at 10 mg/kg, po by ELISA (reference value: 30 pg/g); assay type: functional
# Cynomolgus monkey [29] = assay: Activation of monocytes in cynomolgus monkey plasma assessed as upregulation of MIP1 levels at 3 mg/kg, po after 24 hrs by Luminex assay (reference value: 37 pg/ml); assay type: functional, Macaca fascicularis
compound,measurement,setting,value
CCC[C@@H](CCO)Nc1nc(N)nc2c(F)cccc12,Activity,[1],Dose-dependent effect
same,Activity,Liver [2],2865 pg/g
same,Activity,Cynomolgus monkey [3],9135 pg/mL
same,Activity,Liver [4],7790 pg/g
same,"metabolised at 0.25 h, 1 µM",[5],93%
same,Activity,Cynomolgus monkey [6],8195 pg/mL
same,Activity,Liver [7],Below limit of detection
same,fold change (FC),Cynomolgus monkey [8],50
same,bioavailability,[9],< 11%
same,fold change (FC),Cynomolgus monkey [10],180
same,fold change (FC),Cynomolgus monkey [11],55
same,Activity,Cynomolgus monkey [12],2265 pg/mL
same,"metabolised at 1 h, 1 µM",[13],99%
same,Activity,Cynomolgus monkey [14],1615 pg/mL
same,fold change (FC),Plasma [15],2875
same,Cmax,[16],142 ng/mL
same,Activity,Liver [17],7555 pg/g
same,Activity,[18],Dose-dependent effect
same,Activity,Plasma [19],380 pg/mL
same,permeability,[20],Permeable
same,Activity,Liver [21],Below limit of detection
same,"metabolised at 1 h, 1 µM",[22],98%
same,Activity,Cynomolgus monkey [23],1275 pg/mL
same,Activity,Cynomolgus monkey [24],1490 pg/mL
same,Cmax,[25],22 ng/mL
same,Activity,Plasma [26],1150 pg/mL
same,Activity,[27],Active
same,IC50,D(1A) dopamine receptor,> 10 µM
same,Activity,Liver [28],1365 pg/g
same,Activity,Cynomolgus monkey [29],85 pg/mL
